In the library only some 1.5% were active in any assay of this set; here they are far more common.
CCR6 antag: blocks CCL20-driven beta-arrestin recruitment at human CCR6; P51684; CHO-K1 CCR6 PathHunter beta-arrestin, luminescence, CCL20-stimulated; inhibition, % at 20 µM; 0.49% of 340,000 active; AID 493098;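 active = compounds whose inhibition of the agonist-driven luminescence signal at 20 µM reaches about 50%, limit read from the data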;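 also: cells stimulated with CCL20 at 14 nM final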
APJ ag: activates the human apelin receptor APJ | CHO-K1 APJ PathHunter beta-arrestin, luminescence; 0% DMSO wells, 100% apelin | activation, % at 20 µM | 0.11% of 330,000 active;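 active = activation more than six SD over the plate average, tested at 20 µM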
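Test system: CHO-K1 APJ beta-arrestin complementation cell line. Amount: cell density 1000 per well. Controls: DMSO negative, 10 nM Apelin-13 positive. Signal: luminescent beta-gal fragment complementation, chemiluminescent substrate. Read-out basis: agonist-driven arrestin binding to APJ. Timing: compound stimulation 90 min at 25 °C, detection 60 min.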
APJ antag: antagonists of human APJ apelin receptor | P35414 | CHO-K1 APJ beta-arrestin complementation, luminescence | AID 2521 | inhibition, % at 20 µM | 0.32% of 330,000 active;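 active = inhibition above about 40% at 20 µM, limit read from the data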;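 also: cells challenged with 10 nM apelin-13 agonist together with compound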
EBI2 block: EBI2 (human) antagonism; P32249; EBI2 beta-arrestin recruitment, luminescence, 7a,25-OHC stimulated; inhibition, % at 5 µM; 0.81% of 360,000 active; in the data active = inhibition above about 38%;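 also: enzyme fragment complementation signal reports receptor beta-arrestin coupling in cells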
CXCR6 block: inhibitors of human CXCR6 receptor | O00574 | CHO-K1 PathHunter CXCR6 beta-arrestin, luminescence | inhibition, % at 20 µM | 0.36% of 360,000 active; in the data active = inhibition above about 34%, passing the limit was not always enough;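 also: antagonist mode with CXCL16 agonist at 10 nM final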
Target sequence (O00574 whole entry, looked up): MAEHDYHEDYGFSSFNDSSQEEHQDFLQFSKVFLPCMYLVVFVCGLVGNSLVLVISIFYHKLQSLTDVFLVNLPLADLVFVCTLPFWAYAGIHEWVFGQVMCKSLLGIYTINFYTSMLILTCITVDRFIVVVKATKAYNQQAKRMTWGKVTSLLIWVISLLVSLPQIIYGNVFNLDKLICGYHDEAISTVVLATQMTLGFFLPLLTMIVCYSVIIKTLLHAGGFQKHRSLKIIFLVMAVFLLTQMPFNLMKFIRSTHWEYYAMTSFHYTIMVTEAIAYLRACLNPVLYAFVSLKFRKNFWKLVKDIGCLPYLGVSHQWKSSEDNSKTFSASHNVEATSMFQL
CXCR6 confirm: CXCR6 antagonism confirmation, single concentration | shares compounds with CXCR6 block | CHO-K1 CXCR6 PathHunter beta-arrestin, luminescence | inhibition, % at 20 µM | 65% of 700 active;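 active = mean inhibition over four retests above 40%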;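 also: receptor stimulated with 10 nM CXCL16 agonist; beta-galactosidase fragment complementation upon beta-arrestin recruitment to receptor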
Each line names hits and unclear results; the compound was inactive in the other large screens (follow-up assays come after a bar, where shown).

CC(=O)Nc1nc2ccccc2n1CCOc1ccccc1Cl	CXCR6 block 41.4 | CXCR6 confirm 65.5
Cc1cccc(NC(=O)NCCN2CCN(c3ccccc3)CC2)c1C	none
COc1ccc(N=C2C(=O)Nc3ccccc32)cc1	none
COc1ccc(CNC(=O)CSc2nccn(-c3ccc(F)c(F)c3)c2=O)cc1	none
C=C1C(=O)[C@]23C[C@H]1CCC2[C@@]1(C)C(C[C@@H]3O)[C@](C)(C(=O)OC)CC[C@@H]1O (some centres not stated)	CXCR6 block 55.4 (no result: CCR6 antag, APJ ag, APJ antag) | CXCR6 confirm 69.8
CCCC(C(=O)Nc1ccncc1)c1ccccc1 (configuration not stated)	none
COc1cc(/C=C/c2ccc3c(Br)cc(Br)c(O)c3n2)ccc1O	CCR6 antag 67.9, CXCR6 block 42.0 (no result: APJ ag, APJ antag) | CXCR6 confirm 51.0
C=CCN(C(=O)CSC1=NC(=O)CN1C(C)=O)c1nc(C)c(-c2ccccc2)s1	CXCR6 block 40.4 | CXCR6 confirm inactive
CCN1/C(=C2/SC(=S)NC2=O)Sc2ccccc21	none
COC(=O)c1cc([N+](=O)[O-])c(-n2cncn2)c([N+](=O)[O-])c1	CCR6 antag 96.8, CXCR6 block 79.1 (no result: APJ ag, APJ antag) | CXCR6 confirm 95.8
CCCn1c(Nc2nc3ccccc3n2C)nc2ccccc21	CCR6 antag 84.1, CXCR6 block 69.9 | CXCR6 confirm inactive
O=C(Nc1cccc(N2C(=O)C=CC2=O)c1)c1cccs1	CXCR6 block 77.0 (no result: CCR6 antag) | CXCR6 confirm inactive
NC(c1csc(NC(=O)Nc2ccc(OC(F)(F)F)cc2)n1)C1CCCCC1 (configuration not stated)	none (no result: CCR6 antag, APJ ag, APJ antag)
COC(=O)c1ccc2c(c1)C(C)(C)C(/C=C/c1ccc(OC)c(OC)c1OC)=[N+]2C	CCR6 antag 55.5, CXCR6 block 76.9 | CXCR6 confirm 101.9
O=C(C1CC(=O)N(c2ccc3c(c2)OCCO3)C1)N1CCN(S(=O)(=O)c2cccc(F)c2)CC1 (configuration not stated)	none (no result: APJ ag, APJ antag)
O=[N+]([O-])c1cc(-c2cccnc2)n[nH]1	none (no result: APJ ag, APJ antag)
Cc1ccc(NC(=O)c2cc(N3C(=O)C=CC3=O)ccc2N2CCOCC2)cc1Cl	CCR6 antag 97.1, CXCR6 block 60.0 (no result: APJ ag, APJ antag) | CXCR6 confirm inactive
O=C(Nc1ccc([N+](=O)[O-])cc1)OC1CCS(=O)(=O)C1 (configuration not stated)	none (no result: CCR6 antag, APJ ag, APJ antag)
O=c1ccc2ccccc2c2ccccc12	CXCR6 block 31.1 (no result: CCR6 antag, APJ ag, APJ antag) | CXCR6 confirm inactive
Cc1cccc(N=Cc2cc(Br)cc(Cl)c2O)c1	CXCR6 block 53.9 | CXCR6 confirm inactive
Cc1ccc(/C=N/N=C2\SCC(=O)N2CC2CC2)cc1	none
N#C/C(=C/c1ccc(-c2ccc([N+](=O)[O-])cc2)o1)C(=O)Nc1nc(-c2cccs2)cs1	CCR6 antag 67.7, CXCR6 block 48.5 (no result: APJ ag, APJ antag) | CXCR6 confirm 44.2
COC(=O)CN1C(=O)NC2(CCCc3ccccc32)C1=O (configuration not stated)	none
CCNC(=S)N/N=C(\C)c1ccc(Cl)s1	CXCR6 block 41.1 | CXCR6 confirm inactive
CCOC(=O)c1cc([N+](=O)[O-])cc([N+](=O)[O-])c1Sc1ncnc2nc[nH]c12	CXCR6 block 45.2 (no result: CCR6 antag, APJ ag, APJ antag) | CXCR6 confirm inactive
COC(=O)c1cc(CSc2nc3ccc(C)cc3[nH]2)oc1C	CXCR6 block 43.3 | CXCR6 confirm 41.2
COc1cc(/C=C/C(O)=C/C(=O)/C=C/c2ccc(O)cc2)ccc1O	CCR6 antag 60.9, CXCR6 block 40.2 | CXCR6 confirm 44.8
Nc1nnc(SCC(=O)OCC(=O)c2ccccc2Br)s1	CXCR6 block 48.9 | CXCR6 confirm inactive
Cc1ccc(S(=O)(=O)NCCC(=O)NCCOc2ccccc2)cc1	none
Cc1ccc(NS(=O)(=O)c2cc([N+](=O)[O-])ccc2NNC(=S)Nc2cc(C)ccc2C)c(C)c1	CCR6 antag 86.4, APJ antag 53.4, CXCR6 block 63.2 | CXCR6 confirm 64.3
CCCCC(=O)NC(=S)Nc1ccccc1C(=O)Nc1ccccc1	CCR6 antag 54.2, CXCR6 block 50.6 | CXCR6 confirm 54.5
O=C(NCc1ccc(F)cc1)N1CCN(S(=O)(=O)c2ccccc2F)CC1	none
COc1cc(C(=O)NC2CC3CCCC(C2)N3CC(=O)Nc2ccccc2)cc(OC)c1OC (configuration not stated)	CXCR6 block 61.9 | CXCR6 confirm 68.6
